Assay results reported in ChEMBL document CHEMBL1124947, “Cationic antiprotozoal drugs. Trypanocidal activity of 2-(4'-formylphenyl)imidazo[1,2-a]pyridinium guanylhydrazones and related derivatives of quaternary heteroaromatic compounds” (J Med Chem, 1990).

Assays:
Format in all cases: functional
[1] = tested on: Mus musculus; test: Trypanocidal Activity was determined after subcutaneous administration
How it was run: (§1)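 Mice, in groups of five per dose, were given a standard inoculum of blood-stage T. rhodesiense that is lethal to all untreated controls, then dosed subcutaneously. Usually 11 dose levels were used (2^n × 0.42 mg/kg).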

[2] = tested on: Mus musculus; test: Trypanocidal Activity at I.C.E. value 0.57 when administered subcutaneously.; how it was run: as §1
[3] = tested on: Mus musculus; test: Trypanocidal Activity at I.C.E. value 0.40 when administered perorally.
[4] = tested on: Mus musculus; test: Trypanocidal Activity at I.C.E. value 0.4 when administered perorally.
[5] = tested on: Mus musculus; test: Trypanocidal Activity at I.C.E. value 0.47 when administered subcutaneously.
How it was run: (§2)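 Blood-stage T. rhodesiense infection came from a standard inoculum lethal to all untreated mice. Drug was given by subcutaneous injection to groups of five mice. Survival beyond 30 days counted as cure. […] Sub-curative doses scored 0, and data were normalized at each dose.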

[6] = tested on: Trypanosoma brucei rhodesiense; test: In Vitro measurement of inhibition of thymidine uptake in cell culture of Trypanosoma rhodesiense; settings: read-out: ID50 (the source's name)
How it was run: (§3)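 Parasites harvested from infected rats and incubated 3 h across a drug concentration series, usually 0.1–100 µg/mL. Incorporation of radiolabeled thymidine measured. ID50 is the concentration (µg/mL) producing 50% inhibition.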

[7] = tested on: Trypanosoma brucei rhodesiense; test: In Vitro measurement of inhibition of leucine uptake in cell culture of Trypanosoma rhodesiense; settings: read-out: ID50 (the source's name)
How it was run: (§4)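 Trypanosomes harvested from infected rats, cultured 3 h with several concentrations of drug, usually 0.1–100 µg/mL. Radiolabeled L-leucine uptake measured. ID50 is the concentration in µg/mL giving 50% inhibition of incorporation.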

[8] = tested on: Mus musculus; test: Trypanocidal Activity at I.C.E. value 0.15 when administered perorally.
[9] = tested on: Mus musculus; test: Trypanocidal Activity at I.C.E. value 0.30 when administered subcutaneously.; how it was run: as §2
[10] = tested on: Mus musculus; test: Trypanocidal Activity at I.C.E. value 0.41 when administered subcutaneously.; how it was run: as §2
[11] = tested on: Mus musculus; test: Trypanocidal Activity at I.C.E. value 0.50 when administered subcutaneously.; how it was run: as §2
[12] = tested on: Mus musculus; test: Trypanocidal Activity at I.C.E. value 0.55 when administered subcutaneously.; how it was run: as §1
[13] = tested on: Mus musculus; test: Trypanocidal Activity at I.C.E. value >0.15 when administered subcutaneously.; how it was run: as §1
[14] = tested on: Mus musculus; test: Trypanocidal Activity at I.C.E. value 0.47 when administered perorally.
[15] = tested on: Mus musculus; test: Trypanocidal Activity at I.C.E. value 0.36 when administered subcutaneously.
[16] = tested on: Mus musculus; test: Trypanocidal Activity at I.C.E. value 0.12 when administered perorally.
[17] = tested on: Mus musculus; test: Trypanocidal Activity at I.C.E. value 0.23 when administered subcutaneously.; how it was run: as §2
[18] = tested on: Mus musculus; test: Trypanocidal Activity at I.C.E. value 0.20 when administered perorally.
[19] = tested on: Mus musculus; test: Trypanocidal Activity at I.C.E. value 0.56 when administered perorally.
[20] = tested on: Trypanosoma brucei rhodesiense; test: In Vitro measurement of inhibition of Leucine uptake in cell culture of Trypanosoma rhodesiense.; settings: read-out: ID50 (the source's name); how it was run: as §4
[21] = tested on: Trypanosoma brucei rhodesiense; test: In Vitro measurement of inhibition of thymidine uptake in cell culture of Trypanosoma rhodesiense.; settings: read-out: ID50 (the source's name); how it was run: as §3
[22] = tested on: Mus musculus; test: Trypanocidal Activity at I.C.E. value 0.48 when administered perorally.
[23] = tested on: Mus musculus; test: Trypanocidal Activity at I.C.E. value 0.49 when administered subcutaneously.; how it was run: as §2
[24] = tested on: Mus musculus; test: Trypanocidal Activity at I.C.E. value 0.63 when administered perorally.
[25] = tested on: Mus musculus; test: Trypanocidal Activity at I.C.E. value 0.54 when administered subcutaneously.; how it was run: as §2
[26] = tested on: Mus musculus; test: Trypanocidal Activity at I.C.E. value 0.21 when administered subcutaneously.
[27] = tested on: Mus musculus; test: Trypanocidal Activity at I.C.E. value 0.86 when administered subcutaneously.; how it was run: as §1
[28] = tested on: Mus musculus; test: Trypanocidal Activity at I.C.E. value 0.71 when administered subcutaneously.; how it was run: as §1
[29] = tested on: Mus musculus; test: Trypanocidal Activity at I.C.E. value 0.53 when administered perorally.
[30] = tested on: Mus musculus; test: Trypanocidal Activity at I.C.E. value 0.17 when administered perorally.
[31] = tested on: Mus musculus; test: Trypanocidal Activity at I.C.E. value 0.19 when administered subcutaneously.
[32] = tested on: Mus musculus; test: Trypanocidal Activity at I.C.E. value 0.94 when administered subcutaneously.; how it was run: as §1
[33] = tested on: Mus musculus; test: Trypanocidal Activity at I.C.E. value 0.31 when administered perorally.

Cc1ccc2n(c1)cc(-c1ccc(/C=N/NC(=N)N[N+](=O)[O-])cc1)[n+]2C.[Br-]
CD50 [1]: <26 mg/kg

Br.CC/N=C(\NCC)N/N=C/c1ccc(-c2cn3ccccc3[n+]2C)cc1.[Br-]
CD50 [2]: 1.6 mg/kg | CD50 [3]: 53 mg/kg

Br.C[n+]1cccc(COc2ccc(/C=N/NC(=N)N3CCCC3)cc2)c1.[Br-]
CD50 [4]: 26 mg/kg | CD50 [5]: 0.8 mg/kg | IC50 [6]: 0.3 µg/mL | IC50 [7]: 0.8 µg/mL

Br.CC/N=C(\NCC)N/N=C/c1ccc(C[n+]2cn(C)c3ccccc32)cc1.[Br-]
CD50 [8]: 424 mg/kg | CD50 [9]: 13 mg/kg

Br.Cc1ccc2n(c1)cc(/C=C/c1ccc(/C=N/NC3=NCCCN3)cc1)[n+]2C.[Br-]
CD50 [10]: 1.6 mg/kg

Br.CCCCNC(=N)N/N=C/c1ccc(-c2cn3ccccc3[n+]2C)cc1.[Br-]
CD50 [11]: 0.8 mg/kg

Br.CSC(=N)N/N=C/c1ccc(-c2cn3ccccc3[n+]2C)cc1.[Br-]
CD50 [12]: 6.6 mg/kg | IC50 [6]: 3.8 µg/mL | IC50 [7]: 5.8 µg/mL

C[n+]1c(-c2ccc(/C=N/NC(=N)N[N+](=O)[O-])cc2)cn2ccccc21.[Br-]
CD50 [13]: <26 mg/kg

Br.C[n+]1c(COc2ccc(/C=N/NC(=N)N3CCCC3)cc2)cn2ccccc21.[Br-]
CD50 [14]: 26 mg/kg | CD50 [15]: 0.8 mg/kg

Br.Cn1c[n+](Cc2ccc(/C=N/NC(=N)N3CCCC3)cc2)c2ccccc21.[Br-]
CD50 [16]: 424 mg/kg | IC50 [6]: 0.6 µg/mL | IC50 [7]: 0.7 µg/mL | CD50 [17]: 6.6 mg/kg

C[n+]1c(-c2ccc(/C=N/NC(=N)N3CCSC3)cc2)cn2ccccc21.Cc1ccc(S(=O)(=O)O)cc1.Cc1ccc(S(=O)(=O)[O-])cc1
CD50 [18]: 212 mg/kg | CD50 [9]: 13 mg/kg

Br.C[n+]1c(-c2ccc(/C=N/NC3=NCCN3)cc2)cn2ccccc21.[Br-]
CD50 [2]: 0.8 mg/kg | CD50 [19]: 13 mg/kg | IC50 [20]: 0.9 µg/mL | IC50 [21]: 0.8 µg/mL

Br.Cc1cccc2n1cc(COc1ccc(/C=N/NC(=N)N)cc1)[n+]2C.[Br-]
CD50 [22]: 13 mg/kg | CD50 [23]: 0.8 mg/kg

Br.Cn1cc[n+](C)c1/C=C/c1ccc(/C=N/NC2=NCCCN2)cc1.[Br-]
CD50 [24]: 6.6 mg/kg | CD50 [25]: 0.8 mg/kg

Br.CNC(=N)N/N=C/c1ccc(-c2cn3ccccc3[n+]2C)cc1.[Br-]
IC50 [20]: 0.7 µg/mL | IC50 [21]: 0.5 µg/mL | CD50 [10]: 0.8 mg/kg

Br.C[n+]1ccc(COc2ccc(/C=N/NC3=NCCN3)cc2)cc1.[Br-]
CD50 [16]: 424 mg/kg | CD50 [26]: 13 mg/kg

Br.Cc1ccc2n(c1)cc(COc1ccc(/C=N/NC3=NCCN3)cc1)[n+]2C.[Br-]
CD50 [27]: 0.8 mg/kg

C[n+]1c(/C=C/c2ccc(/C=N/NC3=NCCCN3)cc2)cn2ccccc21.[Br-]
CD50 [28]: 0.4 mg/kg | CD50 [29]: 13 mg/kg

Cc1ccc(S(=O)(=O)O)cc1.Cc1ccc(S(=O)(=O)[O-])cc1.Cc1ccn2cc(-c3ccc(/C=N/NC(=N)N)cc3)[n+](C)c2c1
CD50 [12]: 1.6 mg/kg | IC50 [21]: 1 µg/mL

C[n+]1c(-c2ccc(/C=N/Nc3nc[nH]n3)cc2)cn2ccsc21.[Br-]
CD50 [11]: 13 mg/kg

Br.C[n+]1ccccc1COc1ccc(/C=N/NC(=N)N2CCCC2)cc1.[Br-]
CD50 [30]: 106 mg/kg | CD50 [31]: 0.1 mg/kg

Br.CCCSc1ccc2n(c1)cc(-c1ccc(/C=N/NC(=N)N3CCCC3)cc1)[n+]2C.[Br-]
CD50 [32]: 0.1 mg/kg | CD50 [33]: 53 mg/kg
